Reference: ChEMBL document CHEMBL2040727, “Substituted thiazoles VI. Synthesis and antitumor activity of new 2-acetamido- and 2 or 3-propanamido-thiazole analogs” (2012)

Experiments:
Format in all cases: functional
HCC 2998 = test: Growth inhibition of human HCC2998 cells at 10 uM after 48 hrs by coulter counter analysis; conditions: HCC 2998, 48 h, read-out: GI
Outline: (§1)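 Single-dose NCI 60-line panel screen of test compounds. Cells grown in RPMI 1640 with 10% FBS. Compounds dissolved in DMSO, then diluted in phosphate buffer saline (final DMSO below 1%). Wells run in duplicate at 6 × 10⁴ cells/ml. Controls held PBS and DMSO at matching dilutions. Incubation 48 h at 37 °C under humidified 5% CO2. Cells diluted tenfold in saline and counted by Coulter counter. Percent growth inhibition taken from mean-graph of treated-cell growth.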

EKVX = test: Growth inhibition of human EKVX cells at 10 uM after 48 hrs by coulter counter analysis; conditions: read-out: GI; outline: as §1
HOP-62 = test: Growth inhibition of human HOP62 cells at 10 uM after 48 hrs by coulter counter analysis; conditions: HOP-62, 48 h, read-out: GI; outline: as §1
NCI-H522 = test: Growth inhibition of human NCI-H522 cells at 10 uM after 48 hrs by coulter counter analysis; conditions: NCI-H522, 48 h, read-out: GI; outline: as §1
OVCAR-3 = test: Growth inhibition of human OVCAR3 cells at 10 uM after 48 hrs by coulter counter analysis; conditions: OVCAR-3, 48 h, read-out: GI; outline: as §1
UACC-62 = test: Growth inhibition of human UACC62 cells at 10 uM after 48 hrs by coulter counter analysis; conditions: UACC-62, 48 h, read-out: GI
Outline: (§2)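 Single-dose screen in the NCI 60 cell line panel. Cells grown in RPMI 1640 with 10% FBS. Compounds dissolved in DMSO and diluted in phosphate buffered saline, final DMSO under 1%. Duplicate wells seeded from culture at 6 × 10⁴ cells/ml. Incubated 48 h at 37 °C, humidified, 5% CO2. Cells diluted tenfold in saline and Coulter-counted. Percent growth inhibition computed against PBS/DMSO controls.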

ACHN = test: Growth inhibition of human ACHN cells at 10 uM after 48 hrs by coulter counter analysis; conditions: read-out: GI; outline: as §1
SK-MEL-5 = test: Growth inhibition of human SK-MEL-5 cells at 10 uM after 48 hrs by coulter counter analysis; conditions: SK-MEL-5, 48 h, read-out: GI; outline: as §1
A549 = test: Growth inhibition of human A549/ATCC cells at 10 uM after 48 hrs by coulter counter analysis; conditions: A549, 48 h, read-out: GI; outline: as §1
A498 = test: Growth inhibition of human A498 cells at 10 uM after 48 hrs by coulter counter analysis; conditions: A498, 48 h, read-out: GI; outline: as §1
NCI-H23 = test: Growth inhibition of human NCI-H23 cells at 10 uM after 48 hrs by coulter counter analysis; conditions: NCI-H23, 48 h, read-out: GI; outline: as §1
MCF7 = test: Growth inhibition of human MCF7 cells at 10 uM after 48 hrs by coulter counter analysis; conditions: MCF7, 48 h, read-out: GI; outline: as §1
SNB-19 = test: Growth inhibition of human SNB19 cells at 10 uM after 48 hrs by coulter counter analysis; conditions: SNB-19, 48 h, read-out: GI; outline: as §1
IGROV-1 = test: Growth inhibition of human IGROV1 cells at 10 uM after 48 hrs by coulter counter analysis; conditions: IGROV-1, 48 h, read-out: GI; outline: as §1
HT-29 = test: Growth inhibition of human HT-29 cells at 10 uM after 48 hrs by coulter counter analysis; conditions: HT-29, 48 h, read-out: GI; outline: as §1
LOX IMVI = test: Growth inhibition of human LOXIMVI cells at 10 uM after 48 hrs by coulter counter analysis; conditions: read-out: GI; outline: as §1
SF-295 = test: Growth inhibition of human SF295 cells at 10 uM after 48 hrs by coulter counter analysis; conditions: SF-295, 48 h, read-out: GI; outline: as §1
SW-620 = test: Growth inhibition of human SW620 cells at 10 uM after 48 hrs by coulter counter analysis; conditions: SW-620, 48 h, read-out: GI; outline: as §2
SN12C = test: Growth inhibition of human SN12C cells at 10 uM after 48 hrs by coulter counter analysis; conditions: read-out: GI; outline: as §1
SK-MEL-2 = test: Growth inhibition of human SK-MEL-2 cells at 10 uM after 48 hrs by coulter counter analysis; conditions: SK-MEL-2, 48 h, read-out: GI; outline: as §1
NCI-H322M = test: Growth inhibition of human NCI-H322M cells at 10 uM after 48 hrs by coulter counter analysis; conditions: read-out: GI; outline: as §1
OVCAR-5 = test: Growth inhibition of human OVCAR5 cells at 10 uM after 48 hrs by coulter counter analysis; conditions: OVCAR-5, 48 h, read-out: GI; outline: as §1
SF-268 = test: Growth inhibition of human SF268 cells at 10 uM after 48 hrs by coulter counter analysis; conditions: SF-268, 48 h, read-out: GI; outline: as §1
T47D = test: Growth inhibition of human T47D cells at 10 uM after 48 hrs by coulter counter analysis; conditions: read-out: GI; outline: as §2
786-0 = test: Growth inhibition of human 786-0 cells at 10 uM after 48 hrs by coulter counter analysis; conditions: 786-0, 48 h, read-out: GI; outline: as §1
M14 = test: Growth inhibition of human M14 cells at 10 uM after 48 hrs by coulter counter analysis; conditions: M14, 48 h, read-out: GI; outline: as §1
OVCAR-8 = test: Growth inhibition of human OVCAR8 cells at 10 uM after 48 hrs by coulter counter analysis; conditions: OVCAR-8, 48 h, read-out: GI; outline: as §1
HOP-92 = test: Growth inhibition of human HOP92 cells at 10 uM after 48 hrs by coulter counter analysis; conditions: HOP-92, 48 h, read-out: GI; outline: as §1
Malme-3M = test: Growth inhibition of human MALME-3M cells at 10 uM after 48 hrs by coulter counter analysis; conditions: read-out: GI; outline: as §1
DU-145 = test: Growth inhibition of human DU145 cells at 10 uM after 48 hrs by coulter counter analysis; conditions: DU-145, 48 h, read-out: GI; outline: as §1
K562 = test: Growth inhibition of human K562 cells at 10 uM after 48 hrs by coulter counter analysis; conditions: K562, 48 h, read-out: GI; outline: as §1
SNB-75 = test: Growth inhibition of human SNB75 cells at 10 uM after 48 hrs by coulter counter analysis; conditions: SNB-75, 48 h, read-out: GI; outline: as §2
MOLT-4 = test: Growth inhibition of human MOLT4 cells at 10 uM after 48 hrs by coulter counter analysis; conditions: MOLT-4, 48 h, read-out: GI; outline: as §1
[1] = Growth inhibition of human NCI-ADR-RES cells at 10 uM after 48 hrs by coulter counter analysis; conditions: read-out: GI; outline: as §1
[2] = Growth inhibition of human Hs 578T cells at 10 uM after 48 hrs by coulter counter analysis; conditions: read-out: GI; outline: as §1
MDA-MB-435 = test: Growth inhibition of human MDA-MB-435 cells at 10 uM after 48 hrs by coulter counter analysis; conditions: MDA-MB-435, 48 h, read-out: GI; outline: as §1
CCRF-CEM = test: Growth inhibition of human CCRF-CEM cells at 10 uM after 48 hrs by coulter counter analysis; conditions: read-out: GI; outline: as §1

SMILES | inhibition of growth at 10 µM (HCC 2998) [%] | inhibition of growth at 10 µM (EKVX) [%] | inhibition of growth at 10 µM (HOP-62) [%] | inhibition of growth at 10 µM (OVCAR-3) [%] | inhibition of growth at 10 µM (UACC-62) [%] | inhibition of growth at 10 µM (ACHN) [%] | inhibition of growth at 10 µM (SK-MEL-5) [%] | inhibition of growth at 10 µM (A549) [%] | inhibition of growth at 10 µM (A498) [%] | inhibition of growth at 10 µM (NCI-H23) [%] | inhibition of growth at 10 µM (MCF7) [%] | inhibition of growth at 10 µM (SNB-19) [%] | inhibition of growth at 10 µM (IGROV-1) [%] | inhibition of growth at 10 µM (HT-29) [%] | inhibition of growth at 10 µM (LOX IMVI) [%] | inhibition of growth at 10 µM (SF-295) [%] | inhibition of growth at 10 µM (SW-620) [%] | inhibition of growth at 10 µM (SN12C) [%] | inhibition of growth at 10 µM (SK-MEL-2) [%] | inhibition of growth at 10 µM (NCI-H322M) [%] | also measured
Cc1cnc(NC(=O)CCN2CCN(c3ccccc3)CC2)s1 | < 10 | 11.4 | < 10 | < 10 | < 10 | < 10 | < 10 | < 10 | < 10 | < 10 | < 10 | < 10 | < 10 | < 10 | < 10 | < 10 | < 10 | < 10 | < 10 | < 10 | inhibition of growth at 10 µM (NCI-H522): < 10%; inhibition of growth at 10 µM (OVCAR-5): < 10%; inhibition of growth at 10 µM (SF-268): < 10%; inhibition of growth at 10 µM (T47D): < 10%; inhibition of growth at 10 µM (786-0): < 10%; inhibition of growth at 10 µM (M14): < 10%; inhibition of growth at 10 µM (OVCAR-8): < 10%; inhibition of growth at 10 µM (HOP-92): < 10%; inhibition of growth at 10 µM (Malme-3M): < 10%; inhibition of growth at 10 µM (DU-145): < 10%; inhibition of growth at 10 µM (K562): < 10%; inhibition of growth at 10 µM (SNB-75): < 10%; inhibition of growth at 10 µM (MOLT-4): < 10%; inhibition of growth at 10 µM [1]: < 10%; inhibition of growth at 10 µM [2]: < 10%; inhibition of growth at 10 µM (MDA-MB-435): < 10%
CCOC(=O)c1sc(NC(=O)CN(C)C)nc1C | < 10 | < 10 | < 10 | < 10 | < 10 | < 10 | < 10 | < 10 | < 10 | < 10 | < 10 | < 10 | < 10 | < 10 | < 10 | < 10 | < 10 | < 10 | < 10 | < 10 | inhibition of growth at 10 µM (NCI-H522): < 10%; inhibition of growth at 10 µM (OVCAR-5): < 10%; inhibition of growth at 10 µM (SF-268): < 10%; inhibition of growth at 10 µM (T47D): < 10%; inhibition of growth at 10 µM (786-0): < 10%; inhibition of growth at 10 µM (M14): < 10%; inhibition of growth at 10 µM (OVCAR-8): < 10%; inhibition of growth at 10 µM (HOP-92): < 10%; inhibition of growth at 10 µM (Malme-3M): < 10%; inhibition of growth at 10 µM (DU-145): < 10%; inhibition of growth at 10 µM (K562): < 10%; inhibition of growth at 10 µM (SNB-75): < 10%; inhibition of growth at 10 µM (MOLT-4): < 10%; inhibition of growth at 10 µM [1]: < 10%; inhibition of growth at 10 µM [2]: < 10%; inhibition of growth at 10 µM (MDA-MB-435): < 10%
O=C(CCCl)Nc1nc(-c2ccccc2)cs1 | 15.8 | 24.1 | 51.4 | 98 | 39 | 50.7 | 48.9 | 53.1 | 78.4 | 34.7 | 75.9 | 29.3 | 50 | 76.1 | 47.8 | 46.3 | 70.7 | 57.2 | 71.2 | 29.2 | inhibition of growth at 10 µM (CCRF-CEM): 92.7%; inhibition of growth at 10 µM (OVCAR-5): 35.7%; inhibition of growth at 10 µM (SF-268): 63%; inhibition of growth at 10 µM (T47D): 55.2%; inhibition of growth at 10 µM (786-0): 36.7%; inhibition of growth at 10 µM (M14): 52.7%; inhibition of growth at 10 µM (OVCAR-8): 56.1%; inhibition of growth at 10 µM (Malme-3M): 68.2%; inhibition of growth at 10 µM (DU-145): 89.8%; inhibition of growth at 10 µM (K562): 69.3%; inhibition of growth at 10 µM (SNB-75): 60.6%; inhibition of growth at 10 µM (MOLT-4): 40.7%; inhibition of growth at 10 µM [1]: 59.6%; inhibition of growth at 10 µM [2]: < 10%; inhibition of growth at 10 µM (MDA-MB-435): 68.2%
O=C(CCN1CCN(c2ccccc2)CC1)Nc1nc(-c2ccccc2)cs1 | < 10 | 24.8 | 24.8 | 26.1 | 33.2 | 16.4 | 52.5 | 17.9 | 67.5 | 31.4 | 12.7 | 10.3 | 33.5 | < 10 | 25.7 | 13.6 | 10.9 | 33.5 | < 10 | 13 | inhibition of growth at 10 µM (NCI-H522): 21.3%; inhibition of growth at 10 µM (CCRF-CEM): 31.4%; inhibition of growth at 10 µM (OVCAR-5): 18.8%; inhibition of growth at 10 µM (SF-268): 22.3%; inhibition of growth at 10 µM (T47D): 20.4%; inhibition of growth at 10 µM (786-0): 18.1%; inhibition of growth at 10 µM (M14): < 10%; inhibition of growth at 10 µM (OVCAR-8): 23.6%; inhibition of growth at 10 µM (HOP-92): 59.6%; inhibition of growth at 10 µM (Malme-3M): < 10%; inhibition of growth at 10 µM (DU-145): 18.2%; inhibition of growth at 10 µM (K562): 32.6%; inhibition of growth at 10 µM (SNB-75): 28.6%; inhibition of growth at 10 µM (MOLT-4): 37.9%; inhibition of growth at 10 µM [1]: 34.6%; inhibition of growth at 10 µM [2]: 14%; inhibition of growth at 10 µM (MDA-MB-435): 13.4%
